Experimental data collected from several papers.
Compare with care: the assays were run in different laboratories.
SCN1A: Sodium channel protein type 1 subunit alpha (SCN1A, Homo sapiens, UniProt P35498)
PTK2: Focal adhesion kinase 1 (PTK2, Homo sapiens, UniProt Q05397)

`Cc1nnc(SCC2=C(C(=O)O)N3C(=O)[C@@H](NC(=O)Cn4cnnn4)[C@H]3SC2)s1` gave an inhibition of 7.45% (SCN1A; ion current, inhibitor, patch clamp; 30 µM).
The Emax of `CNC[C@H](O)c1cccc(O)c1` is reported as about 80% (Alpha-1A adrenergic receptor (ADRA1A, Homo sapiens, UniProt P35348); calcium signal, agonist; COS-7).
The remaining binding of `Cc1cc([C@@H](C)Nc2ccccc2C(=O)O)c2nc(N3CCC(F)(F)CC3)c(C#N)c(=O)n2c1` is reported as 100% (PTK2; binding, competition with immobilised ligand; 10 µM).
The activity vs control of `CC(=O)c1c(C)c2cnc(Nc3ccc(N4CCNCC4)cn3)nc2n(C2CCCC2)c1=O` is reported as 103% (Cyclin-dependent kinase 5, with p35 (CDK5, Homo sapiens, UniProt Q00535); enzyme activity, inhibitor, ADP detection; 1 µM).
The inhibition of `Nc1c(Br)cc(Br)cc1CN[C@H]1CC[C@H](O)CC1` is reported as 33.3% (SCN1A; ion current, inhibitor, patch clamp; 10 µM).
With `C[C@H]1O[C@H](O[C@H]2[C@H](O)[C@@H](O)[C@@H](O[C@H]3[C@H](O)[C@@H](O)C(O)O[C@@H]3CO)O[C@@H]2CO)[C@H](O)[C@@H](O)[C@@H]1N[C@H]1C=C(CO)[C@@H](O)[C@H](O)[C@H]1O` (stereo partly shown) the inhibition was 91.2% (Alpha-glucosidase MAL12 (MAL12, Saccharomyces cerevisiae S288c, UniProt P53341); enzyme activity, inhibitor, absorbance; 2000 µg/mL).
`CNc1ncc2c(/C=C/C(=O)N3CCC(OC)CC3)nn(Cc3cccc(C(F)(F)F)c3)c2n1` has a remaining activity of 87% (Receptor-interacting serine/threonine-protein kinase 2 (RIPK2, Homo sapiens, UniProt O43353); enzyme activity, inhibitor, radiometric; 1 µM).
For `CC(C)NCC(O)COc1cccc2ccccc12` (stereo not shown), the inhibition was 16.4% (SCN1A; ion current, inhibitor, patch clamp; 10 µM).
`C=CC(=O)N1CCC(COCC(=O)N2CCN(c3nc(-c4cnc(N)nc4C(F)F)nc(N4CCOC[C@@H]4C)n3)CC2)CC1` has a remaining binding of 93% (Mitotic checkpoint serine/threonine-protein kinase BUB1 (BUB1, Homo sapiens, UniProt O43683); binding, competition with immobilised ligand; 1 µM).
`COc1cc(-c2cncc3c2CN(C)Cc2cc(N4CCNCC4)ccc2-3)cc(OC)c1OC` has a remaining activity of 102% (PTK2; enzyme activity, inhibitor; 1 µM).
